Source: ChEMBL document CHEMBL4613292, “5,6-Dihydroxypyrimidine Scaffold to Target HIV-1 Nucleocapsid Protein” (ACS Med Chem Lett, 2020)
Activity calls are given as the source filed them. The calls are words filed in the database; no cut-off is given here.

What was measured:
[1] = (§1) Inhibition of HIV1 Nucleocapsid protein (11 to 55 residues) assessed as reduction in NC-induced cTAR DNA destabilization by measuring intrinsic fluorescence using Alexa488-5'-cTAR-3'-Dabcyl oligonucleotide as substrate at 20 degree C incubated for 15 mins by fluorescence assay; parameters: species or system Human immunodeficiency virus 1; settings: read-out: IC50
Summary of the method: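 Fluorescence NC-inhibition assay following destabilisation of cTAR DNA, the complement of the HIV-1 transactivation response element, dual-labelled with Alexa488 dye and Dabcyl quencher. NC protein at 1 μM, so the lowest measurable IC50 is 0.5 μM.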

[2] = test system: Human immunodeficiency virus 1; test: (§2) Antiviral activity against wild-type HIV1 NL4-3 infected in human TZM-bl cells infected with supernatants from virus-infected human MT2 cells treated with compound for 48 to 72 hrs assessed as reduction in viral replication after 2 days by bright Glo-luciferase reporter gene assay based BiCycle assay; type: functional, organism-based; settings: Human immunodeficiency virus 1, NL4-3, TZM
Summary of the method: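 Two-round cell assay over the full replication cycle: MT-2 T cells are infected with wild-type reference strain NL4-3 in the first round, and reporter TZM-bl cells are infected in the second round. Values are given as mean ± deviation.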

[3] = Cytotoxicity against human HeLa cells assessed as reduction in cell viability; type: cell-based
[4] = as §2, with “Selectivity index, ratio of CC50 for human HeLa cells assessed as reduction in cell viability to EC50 for” for “Antiviral activity against”; type: toxicity; settings: read-out: Ratio CC50/EC50
Summary of the method: (§3)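 Selectivity index is CC50 from the respective cytotoxicity assay (HeLa or PBMC) divided by EC50 from the two-round MT-2/TZM-bl NL4-3 assay.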

[5] = Cytotoxicity against phytohemagglutinin and interleukin-2-stimulated human PBMC cells assessed as reduction in cell viability measured after 7 days by MTS assay; type: cell-based
[6] = as §2, with “Selectivity index, ratio of CC50 for human PBMC cells stimulated with phytohemagglutinin and interleukin-2 assessed as reduction in cell viability measured after 7 days by MTS assay to EC50 for” for “Antiviral activity against”; type: toxicity; settings: read-out: Ratio CC50/EC50; summary of the method: as §3
[7] = test system: Human immunodeficiency virus 1; test: Antiviral activity against PI-resistant HIV1 11808; type: functional, organism-based; settings: Human immunodeficiency virus 1, 11808
[8] = test system: Human immunodeficiency virus 1; test: Antiviral activity against NRTI-resistant HIV1 7401; type: functional, organism-based; settings: Human immunodeficiency virus 1, 7401
[9] = test system: Human immunodeficiency virus 1; test: Antiviral activity against NNRTI-resistant HIV1 12231; type: functional, organism-based; settings: Human immunodeficiency virus 1, 12231
[10] = test system: Human immunodeficiency virus 1; test: Antiviral activity against INI-resistant HIV1 11845; type: functional, organism-based; settings: Human immunodeficiency virus 1, 11845
[11] = test system: Human immunodeficiency virus 1; test: as §1, with “Ratio” for “Inhibition”, “of IC50 for PI-resistant HIV1 11808 Nucleocapsid protein (11 to 55 residues) using Alexa488-5'-cTAR-3'-Dabcyl oligonucleotide as substrate to IC50 for” for “of”
[12] = test system: Human immunodeficiency virus 1; test: as §1, with “Ratio” for “Inhibition”, “of IC50 for NRTI-resistant HIV1 7401 Nucleocapsid protein (11 to 55 residues) using Alexa488-5'-cTAR-3'-Dabcyl oligonucleotide as substrate to IC50 for” for “of”
[13] = test system: Human immunodeficiency virus 1; test: as §1, with “Ratio” for “Inhibition”, “of IC50 for NNRTI-resistant HIV1 12231 Nucleocapsid protein (11 to 55 residues) using Alexa488-5'-cTAR-3'-Dabcyl oligonucleotide as substrate to IC50 for” for “of”
[14] = test system: Human immunodeficiency virus 1; test: as §1, with “Ratio” for “Inhibition”, “of IC50 for INI-resistant HIV1 11845 Nucleocapsid protein (11 to 55 residues) using Alexa488-5'-cTAR-3'-Dabcyl oligonucleotide as substrate to IC50 for” for “of”
[15] = Half life in mouse plasma at 3 uM by LC-MS/MS analysis; type: ADME, cell-free
[16] = Half life in human plasma at 3 uM by LC-MS/MS analysis; type: ADME, cell-free
[17] = Half life in mouse hepatocytes at 3 uM by LC-MS/MS analysis; type: ADME, cell-based, Hepatocyte
[18] = Half life in human hepatocytes at 3 uM by LC-MS/MS analysis; type: ADME, cell-based, Hepatocyte
[19] = target: Voltage-gated inwardly rectifying potassium channel KCNH2 (Homo sapiens, UniProt Q12809); test: Displacement of Tracer Red from human ERG measured after 4 hrs by fluorescence polarization assay
Sequence of Voltage-gated inwardly rectifying potassium channel KCNH2 (Q12809 whole entry): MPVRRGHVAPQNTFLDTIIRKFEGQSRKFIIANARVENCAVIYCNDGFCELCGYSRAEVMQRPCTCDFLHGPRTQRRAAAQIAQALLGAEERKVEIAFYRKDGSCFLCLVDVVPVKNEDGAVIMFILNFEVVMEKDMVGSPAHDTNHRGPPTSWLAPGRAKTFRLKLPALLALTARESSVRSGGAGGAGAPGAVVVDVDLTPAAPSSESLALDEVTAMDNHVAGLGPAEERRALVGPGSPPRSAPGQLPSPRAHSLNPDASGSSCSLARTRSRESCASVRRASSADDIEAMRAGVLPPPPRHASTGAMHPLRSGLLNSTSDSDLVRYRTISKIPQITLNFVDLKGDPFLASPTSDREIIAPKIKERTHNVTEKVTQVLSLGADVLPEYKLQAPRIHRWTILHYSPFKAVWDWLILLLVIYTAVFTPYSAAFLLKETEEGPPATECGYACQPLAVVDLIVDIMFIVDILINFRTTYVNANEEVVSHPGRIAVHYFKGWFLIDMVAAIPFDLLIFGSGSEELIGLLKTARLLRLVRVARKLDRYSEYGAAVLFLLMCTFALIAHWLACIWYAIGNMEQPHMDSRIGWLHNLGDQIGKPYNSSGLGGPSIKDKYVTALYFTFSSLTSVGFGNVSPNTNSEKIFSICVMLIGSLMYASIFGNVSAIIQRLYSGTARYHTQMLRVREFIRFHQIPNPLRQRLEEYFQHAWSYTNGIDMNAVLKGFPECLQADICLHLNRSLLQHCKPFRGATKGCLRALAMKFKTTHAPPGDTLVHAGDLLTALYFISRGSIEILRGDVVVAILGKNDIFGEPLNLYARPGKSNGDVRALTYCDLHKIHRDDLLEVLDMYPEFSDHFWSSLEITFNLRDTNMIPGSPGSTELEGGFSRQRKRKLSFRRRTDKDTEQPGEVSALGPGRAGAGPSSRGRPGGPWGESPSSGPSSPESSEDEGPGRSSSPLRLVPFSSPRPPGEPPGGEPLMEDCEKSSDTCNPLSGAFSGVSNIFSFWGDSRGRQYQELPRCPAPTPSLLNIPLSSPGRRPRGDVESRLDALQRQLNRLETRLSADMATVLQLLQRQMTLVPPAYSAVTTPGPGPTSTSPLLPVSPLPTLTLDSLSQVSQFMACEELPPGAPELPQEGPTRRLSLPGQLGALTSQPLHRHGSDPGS

Cytochrome P450 1A2 = target: T1, Cytochrome P450 1A2 (Homo sapiens, UniProt P05177); test: Inhibition of human microsomal CYP1A2 expressed in baculovirus infected insect cells using luciferin-1A2 as substrate preincubated with enzyme-substrate mixture for 30 mins followed by further incubation with NADPH for 30 mins by CYP450 luciferase Glo assay; type: ADME
T1 sequence (P05177 whole entry): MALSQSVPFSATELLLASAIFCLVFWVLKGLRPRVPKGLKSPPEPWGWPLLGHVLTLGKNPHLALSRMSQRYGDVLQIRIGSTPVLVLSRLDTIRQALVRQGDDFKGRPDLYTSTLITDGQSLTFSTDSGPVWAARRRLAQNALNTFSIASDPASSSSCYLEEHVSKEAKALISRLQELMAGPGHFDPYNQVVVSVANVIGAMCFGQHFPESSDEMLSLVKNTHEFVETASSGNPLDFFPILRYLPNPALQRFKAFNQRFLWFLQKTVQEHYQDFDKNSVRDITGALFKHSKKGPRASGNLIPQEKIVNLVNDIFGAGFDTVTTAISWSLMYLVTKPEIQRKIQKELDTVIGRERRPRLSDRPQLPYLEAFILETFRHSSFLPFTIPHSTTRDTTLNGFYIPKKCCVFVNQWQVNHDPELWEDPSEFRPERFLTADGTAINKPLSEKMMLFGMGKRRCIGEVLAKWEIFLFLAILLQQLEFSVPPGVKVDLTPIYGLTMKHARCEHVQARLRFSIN

Cytochrome P450 2D6 = Cytochrome P450 2D6 (Homo sapiens, UniProt P10635); test: Inhibition of human microsomal CYP2D6 expressed in baculovirus infected insect cells using luciferin-ME as substrate preincubated with enzyme/substrate mixture for 30 mins followed by further incubation with NADPH for 30 mins by CYP450 luciferase Glo assay; type: ADME
Sequence of Cytochrome P450 2D6 (P10635 whole entry): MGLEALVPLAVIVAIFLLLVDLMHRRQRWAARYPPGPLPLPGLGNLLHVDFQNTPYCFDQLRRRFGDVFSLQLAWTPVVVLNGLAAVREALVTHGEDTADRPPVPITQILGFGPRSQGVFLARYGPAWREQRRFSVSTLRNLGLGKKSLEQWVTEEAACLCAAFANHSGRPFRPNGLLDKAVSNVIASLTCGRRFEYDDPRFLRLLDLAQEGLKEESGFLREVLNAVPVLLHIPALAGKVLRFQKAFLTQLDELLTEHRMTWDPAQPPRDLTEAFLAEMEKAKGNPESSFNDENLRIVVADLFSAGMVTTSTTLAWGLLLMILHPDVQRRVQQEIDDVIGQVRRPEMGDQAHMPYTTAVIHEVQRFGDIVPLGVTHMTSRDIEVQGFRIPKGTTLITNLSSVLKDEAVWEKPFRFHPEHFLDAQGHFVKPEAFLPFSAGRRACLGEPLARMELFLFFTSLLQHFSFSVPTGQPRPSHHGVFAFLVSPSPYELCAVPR

Cytochrome P450 3A4 = Cytochrome P450 3A4 (Homo sapiens, UniProt P08684); test: Inhibition of human microsomal CYP3A4 expressed in baculovirus infected insect cells using luciferin-IPA as substrate preincubated with enzyme/substrate mixture for 30 mins followed by further incubation with NADPH for 30 mins by CYP450 luciferase Glo assay; type: ADME
Sequence of Cytochrome P450 3A4 (P08684 whole entry): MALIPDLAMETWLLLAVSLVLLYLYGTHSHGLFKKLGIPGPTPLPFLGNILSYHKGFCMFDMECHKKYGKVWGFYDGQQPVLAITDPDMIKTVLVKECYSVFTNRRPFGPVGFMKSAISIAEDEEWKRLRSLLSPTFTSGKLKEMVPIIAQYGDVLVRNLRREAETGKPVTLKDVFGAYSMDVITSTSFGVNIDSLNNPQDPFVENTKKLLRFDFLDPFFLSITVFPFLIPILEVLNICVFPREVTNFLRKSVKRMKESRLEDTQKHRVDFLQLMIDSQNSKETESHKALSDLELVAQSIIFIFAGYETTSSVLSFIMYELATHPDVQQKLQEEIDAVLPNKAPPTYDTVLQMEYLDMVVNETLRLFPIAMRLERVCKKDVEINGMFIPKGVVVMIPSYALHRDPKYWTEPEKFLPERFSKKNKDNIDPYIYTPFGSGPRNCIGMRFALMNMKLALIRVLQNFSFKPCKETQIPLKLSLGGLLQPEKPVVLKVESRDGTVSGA

[20] = Half life in C57BL/6 mouse at 2 mg/kg, iv or 5 mg/kg, po administered as single dose measured up to 24 hrs by LC-MS/MS analysis; type: ADME, organism-based; settings: in vivo
[21] = Volume of distribution at steady state in C57BL/6 mouse at 2 mg/kg, iv or 5 mg/kg, po administered as single dose measured up to 24 hrs by LC-MS/MS analysis; type: ADME, organism-based; settings: in vivo, read-out: Vdss
[22] = Clearance in C57BL/6 mouse at 2 mg/kg, iv or 5 mg/kg, po administered as single dose measured up to 24 hrs by LC-MS/MS analysis; type: ADME, organism-based; settings: in vivo
[23] = Oral bioavailability in C57BL/6 mouse at 5 mg/kg administered as single dose measured up to 24 hrs by LC-MS/MS analysis; type: ADME, organism-based; settings: in vivo
Summary of the method: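 C57BL/6 mice were dosed 5 mg/kg orally, with a 2 mg/kg iv reference arm. Plasma was sampled at eight time points up to 24 h.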

[24] = target: Human immunodeficiency virus type 1 integrase (Human immunodeficiency virus 1) (UniProt Q7ZJM1); test: Inhibition of wild type recombinant HIV1 His6-tagged integrase expressed in Escherichia coli BL21 using 18 nucleotide 3'-biotin labeled DNA acceptor as substrate upto 10 uM preincubated for 1 hr followed by substrate addition and further incubated for 90 mins in presence of recombinant LEDGF/p75 by HTRF assay
Sequence of Human immunodeficiency virus type 1 integrase (Human immunodeficiency virus 1) (Q7ZJM1 as listed by the source): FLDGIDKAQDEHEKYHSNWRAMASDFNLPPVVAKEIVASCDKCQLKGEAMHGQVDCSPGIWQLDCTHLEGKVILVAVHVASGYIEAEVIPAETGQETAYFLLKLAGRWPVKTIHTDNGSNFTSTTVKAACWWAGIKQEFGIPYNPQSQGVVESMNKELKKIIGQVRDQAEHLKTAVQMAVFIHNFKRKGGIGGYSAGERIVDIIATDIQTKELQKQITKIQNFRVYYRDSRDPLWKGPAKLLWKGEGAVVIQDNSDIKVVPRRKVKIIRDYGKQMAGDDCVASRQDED

## COc1ccnc(-c2nc(O)c(O)c(C(=O)N[C@H](C)C3CCCCC3)n2)c1
[1]
  IC50: 22000 nM
[2]
  EC50: 40 nM
[3]
  CC50: 3000 nM
[4]
  selectivity ratio: 75
[5]
  CC50 at 168 h: 2700 nM
[6]
  selectivity ratio at 7 days: 75
[7]
  EC50: 56 nM
[8]
  EC50: 31 nM
[9]
  EC50: 110 nM
[10]
  EC50: 90 nM
[11]
  Ratio IC50: 1.4
[12]
  Ratio IC50: 0.8
[13]
  Ratio IC50: 2.8
[14]
  Ratio IC50: 2.3
[15]
  half-life at 3 µM: > 24 h
[16]
  half-life at 3 µM: > 6 h
[17]
  half-life at 3 µM: 1.9 h
[18]
  half-life at 3 µM: > 4 h
[19]
  IC50: > 30000 nM
Cytochrome P450 1A2
  IC50: > 30000 nM
Cytochrome P450 2D6
  IC50: > 30000 nM
Cytochrome P450 3A4
  IC50: > 30000 nM
[20]
  half-life: 1.4 h
[21]
  Vd: 0.8 L/kg
[22]
  clearance: 33.1 mL/min/kg
[23]
  bioavailability: 25%
[24]
  inhibition: inactive
